Assay results as given in ChEMBL document CHEMBL1147484, “SAR of benzoylpyridines and benzophenones as p38alpha MAP kinase inhibitors with oral activity” (Bioorg Med Chem Lett, 2004).

How the values were obtained:
[1] = target: Mitogen-activated protein kinase 14 (Mus musculus, UniProt P47811); assay: Inhibition of murine His-Mitogen-activated protein kinase p38 alpha phosphorylation.
Mus musculus [2] = assay: Inhibition of […] induced TNF-alpha release in mice upon oral administration; format: functional
Rattus norvegicus [3] = assay: Percent swelling of joints in rats immunized with Mycobacterium tuberculosis was determined on day 20 after 25 mg/kg peroral administration; format: functional; details: route oral
Summary of the method: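 Female Wistar rats immunized with Mycobacterium tuberculosis at day 0 (adjuvant-induced arthritis); oral dosing 25 mg/kg twice daily from day 14 to 20; joint swelling measured on day 20, expressed as % inhibition of swelling.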

[4] = target: Proto-oncogene tyrosine-protein kinase Src (Homo sapiens) (UniProt P12931); assay: Inhibition of human c-Src at 10 uM
[5] = Oral bioavailability; format: ADME, organism-based; details: rat, in vivo
Summary of the method: (§1)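 Pharmacokinetics were determined in rat. Cmax was measured after a 1 mg/kg oral dose. Oral bioavailability, terminal half-life and steady-state volume of distribution (Vss, L/kg) were reported.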

[6] = target: T1, Epidermal growth factor receptor (Homo sapiens, UniProt P00533); assay: (§2) Inhibition of human Epidermal growth factor receptor
T1 sequence (P00533 whole entry): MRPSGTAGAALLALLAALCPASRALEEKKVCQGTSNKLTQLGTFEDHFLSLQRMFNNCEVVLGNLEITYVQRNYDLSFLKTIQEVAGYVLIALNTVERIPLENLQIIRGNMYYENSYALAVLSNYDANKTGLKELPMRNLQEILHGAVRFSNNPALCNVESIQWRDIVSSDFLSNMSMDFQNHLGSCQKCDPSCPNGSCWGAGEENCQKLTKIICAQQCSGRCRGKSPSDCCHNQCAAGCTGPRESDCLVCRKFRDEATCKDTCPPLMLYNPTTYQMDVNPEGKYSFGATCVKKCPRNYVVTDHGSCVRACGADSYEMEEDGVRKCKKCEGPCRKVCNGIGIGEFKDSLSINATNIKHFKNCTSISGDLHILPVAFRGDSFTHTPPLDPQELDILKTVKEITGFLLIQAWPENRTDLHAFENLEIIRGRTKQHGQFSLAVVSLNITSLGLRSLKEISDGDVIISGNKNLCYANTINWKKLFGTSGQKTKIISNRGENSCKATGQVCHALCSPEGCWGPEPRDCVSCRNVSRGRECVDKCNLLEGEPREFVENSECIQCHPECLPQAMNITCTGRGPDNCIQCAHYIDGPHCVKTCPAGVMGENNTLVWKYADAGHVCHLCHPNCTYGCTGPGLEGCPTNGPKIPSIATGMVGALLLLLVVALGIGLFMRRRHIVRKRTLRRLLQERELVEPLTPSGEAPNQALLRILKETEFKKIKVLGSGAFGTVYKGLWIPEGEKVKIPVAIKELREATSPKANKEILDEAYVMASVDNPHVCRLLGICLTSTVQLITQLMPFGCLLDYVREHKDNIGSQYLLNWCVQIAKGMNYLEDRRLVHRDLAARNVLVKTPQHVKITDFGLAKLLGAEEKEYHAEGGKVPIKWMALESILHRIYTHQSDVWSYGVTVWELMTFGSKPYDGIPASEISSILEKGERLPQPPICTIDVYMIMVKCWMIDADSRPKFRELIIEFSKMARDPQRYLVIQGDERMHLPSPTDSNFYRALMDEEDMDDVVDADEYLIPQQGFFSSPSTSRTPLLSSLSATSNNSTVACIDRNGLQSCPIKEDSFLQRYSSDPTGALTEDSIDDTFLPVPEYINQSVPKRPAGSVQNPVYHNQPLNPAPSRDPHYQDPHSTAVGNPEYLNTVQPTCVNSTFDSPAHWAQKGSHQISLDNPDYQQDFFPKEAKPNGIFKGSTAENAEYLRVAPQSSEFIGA

Cytochrome P450 3A4 = Cytochrome P450 3A4 (Homo sapiens, UniProt P08684); assay: Inhibition of human cytochrome P450 3A4; format: ADME
Cytochrome P450 3A4, sequence (P08684 whole entry): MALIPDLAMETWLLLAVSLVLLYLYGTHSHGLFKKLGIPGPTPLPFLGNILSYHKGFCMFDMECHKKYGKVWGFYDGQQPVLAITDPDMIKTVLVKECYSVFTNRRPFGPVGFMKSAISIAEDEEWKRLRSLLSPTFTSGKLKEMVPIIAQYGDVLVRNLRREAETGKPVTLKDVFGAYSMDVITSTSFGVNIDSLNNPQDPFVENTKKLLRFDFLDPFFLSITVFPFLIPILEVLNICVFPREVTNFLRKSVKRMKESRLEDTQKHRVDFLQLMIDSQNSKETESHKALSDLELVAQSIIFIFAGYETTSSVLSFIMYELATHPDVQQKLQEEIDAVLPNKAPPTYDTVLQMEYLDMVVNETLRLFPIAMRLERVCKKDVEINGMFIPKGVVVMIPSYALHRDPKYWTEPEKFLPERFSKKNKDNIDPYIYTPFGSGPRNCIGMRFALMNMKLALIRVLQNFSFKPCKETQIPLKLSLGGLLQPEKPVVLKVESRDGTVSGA

[7] = target: Mitogen-activated protein kinase 9 (Homo sapiens, UniProt P45984); assay: Inhibit of human c-Jun N-terminal kinase 2
[8] = Peak plasma concentration at 1 mg/kg peroral administration; format: ADME, organism-based; set-up: dose 1 mg/kg, route oral; details: rat, po; summary of the method: as §1
[9] = Volume of distribution in steady state was determined in rat; format: ADME, organism-based; details: in vivo, read-out: Vss; summary of the method: as §1
Cytochrome P450 2C9 = Cytochrome P450 2C9 (Homo sapiens, UniProt P11712); assay: Inhibition of human cytochrome P450 2C9; format: ADME
Cytochrome P450 2C9, sequence (P11712 whole entry): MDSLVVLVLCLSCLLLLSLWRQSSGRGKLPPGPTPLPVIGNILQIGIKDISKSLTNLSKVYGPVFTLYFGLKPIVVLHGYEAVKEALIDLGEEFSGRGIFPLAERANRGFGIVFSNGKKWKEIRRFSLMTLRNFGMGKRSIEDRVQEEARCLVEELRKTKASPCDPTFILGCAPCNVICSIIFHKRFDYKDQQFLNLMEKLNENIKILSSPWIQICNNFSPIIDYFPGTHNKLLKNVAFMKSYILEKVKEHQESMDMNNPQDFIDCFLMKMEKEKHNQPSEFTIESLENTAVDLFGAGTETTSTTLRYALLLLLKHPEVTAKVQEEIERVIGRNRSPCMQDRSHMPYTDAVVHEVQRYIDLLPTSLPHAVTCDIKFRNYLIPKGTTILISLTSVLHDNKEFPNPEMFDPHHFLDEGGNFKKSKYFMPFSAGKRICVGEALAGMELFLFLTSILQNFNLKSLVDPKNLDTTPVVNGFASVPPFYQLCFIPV

[10] = target: T1, Epidermal growth factor receptor; assay: as §2; remark: listed apart in the source
Cytochrome P450 1A2 = target: T2, Cytochrome P450 1A2 (Homo sapiens, UniProt P05177); assay: Inhibition of human cytochrome P450 1A2; format: ADME
T2 sequence (P05177 whole entry): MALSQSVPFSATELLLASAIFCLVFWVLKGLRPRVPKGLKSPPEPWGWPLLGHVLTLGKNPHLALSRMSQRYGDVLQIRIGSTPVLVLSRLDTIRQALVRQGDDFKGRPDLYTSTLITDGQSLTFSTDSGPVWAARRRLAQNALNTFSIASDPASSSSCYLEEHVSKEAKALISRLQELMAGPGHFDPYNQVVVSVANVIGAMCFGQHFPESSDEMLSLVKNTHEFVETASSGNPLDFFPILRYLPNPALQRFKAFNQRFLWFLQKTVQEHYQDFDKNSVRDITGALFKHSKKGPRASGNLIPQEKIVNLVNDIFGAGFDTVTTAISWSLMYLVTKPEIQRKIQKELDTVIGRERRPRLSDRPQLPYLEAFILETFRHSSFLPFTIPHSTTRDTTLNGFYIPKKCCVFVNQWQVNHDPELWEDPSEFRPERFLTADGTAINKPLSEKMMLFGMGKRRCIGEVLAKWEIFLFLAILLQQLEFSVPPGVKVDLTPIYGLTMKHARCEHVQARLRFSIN

[11] = target: RAF proto-oncogene serine/threonine-protein kinase (Homo sapiens) (UniProt P04049); assay: Inhibition of human RAF proto-oncogene serine/threonine-protein kinase at 10 uM
[12] = target: Insulin-like growth factor 1 receptor (Homo sapiens) (UniProt P08069); assay: Inhibition of human insulin-like growth factor I receptor at 10 uM
Insulin-like growth factor 1 receptor (Homo sapiens), sequence (P08069 31-736 limits assumed): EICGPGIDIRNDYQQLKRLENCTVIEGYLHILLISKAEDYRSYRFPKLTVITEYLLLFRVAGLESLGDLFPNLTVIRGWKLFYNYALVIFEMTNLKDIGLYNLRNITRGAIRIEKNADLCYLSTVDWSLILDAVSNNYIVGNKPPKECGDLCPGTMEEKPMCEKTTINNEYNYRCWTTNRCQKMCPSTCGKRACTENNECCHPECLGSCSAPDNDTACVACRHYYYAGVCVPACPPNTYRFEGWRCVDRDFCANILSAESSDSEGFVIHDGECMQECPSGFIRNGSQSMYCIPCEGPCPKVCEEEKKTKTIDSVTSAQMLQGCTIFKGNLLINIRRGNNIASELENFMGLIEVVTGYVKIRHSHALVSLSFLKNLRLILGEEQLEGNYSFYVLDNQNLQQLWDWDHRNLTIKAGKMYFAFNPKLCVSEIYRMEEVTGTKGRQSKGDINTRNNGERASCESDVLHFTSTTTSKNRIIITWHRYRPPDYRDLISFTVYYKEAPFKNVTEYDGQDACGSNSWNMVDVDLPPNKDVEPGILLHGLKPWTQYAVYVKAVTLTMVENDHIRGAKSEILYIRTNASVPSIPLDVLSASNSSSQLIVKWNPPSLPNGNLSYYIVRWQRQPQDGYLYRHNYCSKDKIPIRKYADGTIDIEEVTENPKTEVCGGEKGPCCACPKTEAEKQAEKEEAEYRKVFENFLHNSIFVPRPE
Insulin-like growth factor 1 receptor (Homo sapiens), sequence (P08069 741-1367 limits assumed): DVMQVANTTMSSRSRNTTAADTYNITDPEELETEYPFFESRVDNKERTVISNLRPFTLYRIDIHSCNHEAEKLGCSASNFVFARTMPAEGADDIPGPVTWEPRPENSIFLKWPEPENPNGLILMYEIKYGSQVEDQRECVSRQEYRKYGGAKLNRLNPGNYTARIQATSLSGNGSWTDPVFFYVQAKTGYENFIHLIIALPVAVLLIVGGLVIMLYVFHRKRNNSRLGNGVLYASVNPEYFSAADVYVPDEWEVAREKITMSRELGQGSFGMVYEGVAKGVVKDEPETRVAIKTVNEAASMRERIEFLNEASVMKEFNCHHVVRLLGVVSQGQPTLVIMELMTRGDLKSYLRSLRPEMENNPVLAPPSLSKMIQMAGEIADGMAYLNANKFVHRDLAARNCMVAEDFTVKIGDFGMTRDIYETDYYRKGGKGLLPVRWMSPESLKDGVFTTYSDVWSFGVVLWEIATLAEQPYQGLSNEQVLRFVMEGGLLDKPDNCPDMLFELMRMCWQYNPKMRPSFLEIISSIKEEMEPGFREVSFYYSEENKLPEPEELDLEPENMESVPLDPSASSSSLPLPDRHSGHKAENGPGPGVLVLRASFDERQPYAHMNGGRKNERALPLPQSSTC

[13] = target: Prostaglandin G/H synthase 1 (Homo sapiens, UniProt P23219); assay: Inhibition of human prostaglandin G/H synthase 1
Prostaglandin G/H synthase 1, sequence (P23219 whole entry): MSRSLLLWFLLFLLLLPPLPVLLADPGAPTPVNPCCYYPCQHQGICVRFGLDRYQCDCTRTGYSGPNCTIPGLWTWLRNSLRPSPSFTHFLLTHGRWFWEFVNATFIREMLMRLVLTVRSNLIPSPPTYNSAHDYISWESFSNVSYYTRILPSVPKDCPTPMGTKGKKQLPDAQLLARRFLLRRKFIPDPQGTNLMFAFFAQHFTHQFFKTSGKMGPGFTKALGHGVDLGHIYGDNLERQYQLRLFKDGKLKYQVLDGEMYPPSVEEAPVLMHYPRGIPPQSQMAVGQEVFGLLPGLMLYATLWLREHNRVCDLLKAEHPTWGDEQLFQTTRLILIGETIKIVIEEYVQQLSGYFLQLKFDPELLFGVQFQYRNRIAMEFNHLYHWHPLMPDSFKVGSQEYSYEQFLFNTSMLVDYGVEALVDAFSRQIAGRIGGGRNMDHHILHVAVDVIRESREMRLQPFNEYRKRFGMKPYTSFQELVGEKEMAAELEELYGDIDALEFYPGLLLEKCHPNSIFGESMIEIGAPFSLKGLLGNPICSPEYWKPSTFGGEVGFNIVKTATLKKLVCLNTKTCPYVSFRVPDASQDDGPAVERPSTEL

[14] = target: Hepatocyte growth factor receptor (Homo sapiens, UniProt P08581); assay: Inhibit of human Met proto-oncogene tyrosine kinase
Cytochrome P450 2D6 = Cytochrome P450 2D6 (Homo sapiens, UniProt P10635); assay: Inhibition of human cytochrome P450 2D6; format: ADME
Cytochrome P450 2D6, sequence (P10635 whole entry): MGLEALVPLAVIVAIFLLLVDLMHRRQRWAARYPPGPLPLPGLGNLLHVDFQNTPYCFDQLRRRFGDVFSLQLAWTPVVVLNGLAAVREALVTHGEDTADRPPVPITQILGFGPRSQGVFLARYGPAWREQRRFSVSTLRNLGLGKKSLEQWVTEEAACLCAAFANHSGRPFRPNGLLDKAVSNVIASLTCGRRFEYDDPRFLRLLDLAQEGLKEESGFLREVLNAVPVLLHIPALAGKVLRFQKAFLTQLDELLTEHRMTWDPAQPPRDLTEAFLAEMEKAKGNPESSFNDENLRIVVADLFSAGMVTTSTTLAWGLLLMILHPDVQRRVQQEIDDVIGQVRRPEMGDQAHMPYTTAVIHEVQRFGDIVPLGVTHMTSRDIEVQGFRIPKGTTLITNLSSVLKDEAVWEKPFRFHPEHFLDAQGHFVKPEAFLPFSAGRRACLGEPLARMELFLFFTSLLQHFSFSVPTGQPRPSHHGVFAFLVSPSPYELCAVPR

Rattus norvegicus [15] = assay: Dose required to inhibit bovine nasalseptum type II collagen induced arthritis in rats after administration on day 13; format: functional; details: 312 h
[16] = target: Fibroblast growth factor receptor (Homo sapiens) (UniProt P22607+P11362+P22455+P21802); assay: Inhibitory activity against human FGFR at 10 uM; format: protein assay
[17] = target: Cyclin-dependent kinase 1 (Homo sapiens) (UniProt P06493); assay: Inhibition of human cyclin-dependent kinase 1 at 10 uM
[18] = target: T1, Epidermal growth factor receptor; details: 10 uM
[19] = target: Mast/stem cell growth factor receptor Kit (Homo sapiens) (UniProt P10721); assay: Inhibition of human c-Kit kinase; details: concentration not given here
Mus musculus [20] = assay: Dose required to inhibit […] induced TNF-alpha release in mice upon oral administration; format: functional

Mitogen-activated protein kinase 14, sequence (P47811 whole entry): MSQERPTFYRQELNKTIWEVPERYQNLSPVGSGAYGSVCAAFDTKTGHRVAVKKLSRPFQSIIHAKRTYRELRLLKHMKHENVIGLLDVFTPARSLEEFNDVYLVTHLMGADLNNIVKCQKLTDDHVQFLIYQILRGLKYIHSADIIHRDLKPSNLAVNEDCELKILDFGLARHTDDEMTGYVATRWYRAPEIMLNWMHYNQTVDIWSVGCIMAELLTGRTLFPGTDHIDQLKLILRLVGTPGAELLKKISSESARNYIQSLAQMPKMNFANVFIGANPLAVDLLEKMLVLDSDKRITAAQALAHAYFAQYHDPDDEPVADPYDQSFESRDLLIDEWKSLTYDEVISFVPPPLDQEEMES

Compound	IC50 [1]	Inhibition (Mus musculus [2])	Swelling (Rattus norvegicus [3])	also measured
CC(C)(N)C#Cc1ccc(Cl)c(C(=O)c2ccc(Nc3ccc(F)cc3F)nc2)c1	19 µM	50%	36%	
O=C(c1ccc(Nc2ccc(F)cc2F)cc1)c1ccccc1Cl	11 µM	6%		
COc1ccc(C#CC(C)(C)N)cc1C(=O)c1ccc(Nc2ccc(F)cc2F)cc1	14 µM	95%	51%	inhibition [4]: -10%; bioavailability [5]: 46%; IC50 [6]: 4.4 µM; IC50 (Cytochrome P450 3A4): > 2 µM; IC50 [7]: > 10 µM; Cmax [8]: 59 nM; Vd [9]: 9 L/kg; IC50 (Cytochrome P450 2C9): > 2 µM; IC50 [10]: 8.8 µM; IC50 (Cytochrome P450 1A2): > 2 µM; inhibition [11]: 0%; inhibition [12]: 0%; IC50 [13]: > 80 µM; IC50 [14]: 1.5 µM; IC50 (Cytochrome P450 2D6): > 2 µM
O=C(c1ccc(Nc2ccc(F)cc2F)nc1)c1ccccc1Cl	101 µM			
COc1cc2nc(C)[nH]c2cc1C(=O)c1ccc(Nc2ccc(F)cc2F)cc1	5 µM			IC50 (Cytochrome P450 3A4): > 2 µM; IC50 [7]: > 10 µM; IC50 (Cytochrome P450 2C9): > 2 µM; IC50 (Cytochrome P450 1A2): > 2 µM; IC50 [13]: > 80 µM; IC50 (Cytochrome P450 2D6): > 2 µM
COc1ccc(CCC(C)(C)O)cc1C(=O)c1ccc(Nc2ccc(F)cc2F)nc1	479 µM			
COc1ccc(CCC(C)(C)N)cc1C(=O)c1ccc(Nc2ccc(F)cc2F)cc1	113 µM	0%		
COc1ccc(C#CC(C)(C)N)cc1C(=O)c1ccc(Nc2ccc(F)cc2F)nc1	8 µM	91%	52%	
COc1cc2[nH]c(C)nc2cc1C(=O)c1ccc(Nc2ccc(F)cc2F)nc1	21 µM	57%	70%	ED50 (Rattus norvegicus [15]): 8.6 mg/kg; bioavailability [5]: 54%; Cmax [8]: 607 nM; Vd [9]: 1.1 L/kg
CC(C)(N)CCc1ccc(Cl)c(C(=O)c2ccc(Nc3ccc(F)cc3F)nc2)c1	160 µM			
Cc1nc2cc(C(=O)c3ccc(Nc4ccc(F)cc4F)cc3)c(Cl)cc2[nH]1	0.7 µM	93%	46%	
COc1ccc(CCC2(O)CCN(C)CC2)cc1C(=O)c1ccc(Nc2ccc(F)cc2F)cc1	51 µM	0%		
COc1ccccc1C(=O)c1ccc(Nc2ccc(F)cc2F)cc1	38 µM	0%		
CC(C)(N)C#Cc1ccc(Cl)c(C(=O)c2ccc(Nc3ccc(F)cc3F)cc2)c1	6 µM	85%		
COc1cc2[nH]c(C)nc2cc1C(=O)c1ccc(Nc2ccc(F)cc2F)cc1		90%	50%	inhibition [4]: 0%; inhibition [16]: 0%; inhibition [17]: 0%; inhibition [18]: -10%; inhibition [12]: 0%; inhibition [19]: 0%
COc1ccc(C#CC(C)(C)O)cc1C(=O)c1ccc(Nc2ccc(F)cc2F)nc1	54 µM	88%	23%	ED50 (Mus musculus [20]): 23 mg/kg
COc1ccc(/C=C/C2(O)CCN(C)CC2)cc1C(=O)c1ccc(Nc2ccc(F)cc2F)cc1	1 µM	68%	47%	
Cc1nc2cc(C(=O)c3ccc(Nc4ccc(F)cc4F)nc3)c(Cl)cc2[nH]1	8 µM	91%	40%	
O=C(c1ccc(Nc2ccc(F)cc2F)nc1)c1cc(Br)ccc1Cl	300 µM			
